Data published in ChEMBL document CHEMBL2429814 (J Med Chem, 2013).
Active and inactive are the calls of the source. No cut-off for these calls is given here.

Assays:
[1] = target: Metabotropic glutamate receptor 5 (Rattus norvegicus) (UniProt P31424); test: Positive allosteric modulation of rat mGluR5 stably expressed in HEK293 cells assessed as increase in intracellular calcium level by Fluo-4AM dye-based fluorescence assay relative to glutamate; format: functional, cell-based
[2] = Plasma protein binding in human; format: ADME, cell-free
Summary of the method: (§1)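 Fraction unbound measured by equilibrium dialysis in human or rat plasma.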

[3] = Agonist activity at rat mGluR5 T780A mutant stably expressed in HEK293 cells assessed as increase in intracellular calcium level at 1 to 100 uM by Fluo-4AM dye-based fluorescence assay; format: cell-based; conditions: hek293, 100 µM
[4] = Plasma protein binding in rat; format: ADME, cell-free; summary of the method: as §1
[5] = target: T1, Metabotropic glutamate receptor 5 (Rattus norvegicus, UniProt P31424); test: Agonist activity at rat mGluR5 stably expressed in HEK293 cells assessed as increase in intracellular calcium level by Fluo-4AM dye-based fluorescence assay; format: cell-based; conditions: read-out: EC50
Summary of the method: (§2)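 HEK293 cells stably expressing rat mGlu5 (low receptor density line), 15,000 cells/well, grown overnight at 37°C/5% CO2. Loaded with Fluo-4AM for 50 min at 37°C in HBSS with 20 mM HEPES, 2.5 mM probenecid, pH 7.4. Triple add: compound, then EC20 glutamate 140 s later, then EC80 glutamate 60 s later. Calcium fluorescence read over time. Values are means of ≥3 independent experiments run in duplicate or triplicate.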

[6] = target: T1, Metabotropic glutamate receptor 5; test: Positive allosteric modulation of rat mGluR5
[7] = target: T1, Metabotropic glutamate receptor 5; test: Positive allosteric modulation of rat mGluR5 stably expressed in HEK293 cells assessed as increase in intracellular calcium level by Fluo-4AM dye-based fluorescence assay; format: functional, cell-based; conditions: read-out: EC50; summary of the method: as §2
[8] = target: T1, Metabotropic glutamate receptor 5; test: Agonist activity at rat mGluR5 stably expressed in HEK293 cells assessed as increase in intracellular calcium level by Fluo-4AM dye-based fluorescence assay relative to glutamate; format: cell-based; conditions: read-out: Efficacy
Summary of the method: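 HEK293 cells stably expressing rat mGlu5 (low receptor density), 15,000 cells/well, grown overnight, then loaded with Fluo-4AM for 50 min at 37°C in HBSS/20 mM HEPES/2.5 mM probenecid, pH 7.4. Triple-add protocol: compound, then glutamate EC20 140 s later, then EC80 60 s later. Fluorescence read over time. At least three independent runs in duplicate or triplicate; response given as % of glutamate maximum.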

[9] = target: T1, Metabotropic glutamate receptor 5; test: Positive allosteric modulation of rat mGluR5 stably expressed in HEK293 cells assessed as Ca2+ flux by FLIPR assay; format: functional, cell-based
[10] = target: T2, Metabotropic glutamate receptor 5 (Homo sapiens, UniProt P41594); test: Positive allosteric modulation of human mGluR5 stably expressed in HEK293 cells assessed as Ca2+ flux by FLIPR assay
Cytochrome P450 2D6 = Cytochrome P450 2D6 (Homo sapiens, UniProt P10635); test: Inhibition of human CYP2D6; format: ADME
Summary of the method: (§3)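 Inhibition of individual human CYP isoforms (2C9, 2D6, 3A4) measured in human liver microsomes; IC50 values reported.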

[11] = target: Metabotropic glutamate receptor 2 (Rattus norvegicus) (UniProt P31421); test: Potentiation of rat mGluR2 receptor stably expressed in HEK293-GIRK cells assessed as fold shift in glutamate concentration response curve at 10 uM by C2+ mobilization assay relative to control; format: cell-based; conditions: in the assay text read “thallium flux assay” for “C2+ mobilization assay”
Summary of the method: (§4)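 HEK293-GIRK cells expressing the rat mGlu subtype were plated at 15,000 cells/well. Compound at 10 µM, or vehicle, was added, then 140 s later a concentration-response curve of glutamate (L-AP4 for mGlu7) in thallium buffer containing 12 mM thallium sulfate. Thallium flux through GIRK channels was read by fluorescence, and the fold shift of the agonist curve was derived.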

[12] = target: T1, Metabotropic glutamate receptor 5; test: Agonist activity at mGlu5R in SC-CA1 synapse of Sprague-Dawley rat hippocampus assessed as induction of long-term depression at 10 uM measured 55 mins post compound washout; format: tissue-based
Summary of the method: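 Male Sprague-Dawley rats aged 30–40 days; hippocampal slices at 30–32°C. Bipolar stimulation of Schaffer collaterals near the CA3-CA1 border, recording in CA1 stratum radiatum, baseline intensity 50–60% of maximum. Compound in DMSO, bath-perfused. fEPSP slopes averaged over three sequential responses and normalized to the pre-drug baseline.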

[13] = target: T1, Metabotropic glutamate receptor 5; test: Agonist activity at mGlu5R in CA3 pyramidal neurons Sprague-Dawley rat hippocampus assessed as effect on amplitude relative to control; format: tissue-based
Cytochrome P450 1A2 = target: T3, Cytochrome P450 1A2 (Homo sapiens, UniProt P05177); test: Inhibition of human CYP1A2; format: ADME
T3 sequence (P05177 whole entry): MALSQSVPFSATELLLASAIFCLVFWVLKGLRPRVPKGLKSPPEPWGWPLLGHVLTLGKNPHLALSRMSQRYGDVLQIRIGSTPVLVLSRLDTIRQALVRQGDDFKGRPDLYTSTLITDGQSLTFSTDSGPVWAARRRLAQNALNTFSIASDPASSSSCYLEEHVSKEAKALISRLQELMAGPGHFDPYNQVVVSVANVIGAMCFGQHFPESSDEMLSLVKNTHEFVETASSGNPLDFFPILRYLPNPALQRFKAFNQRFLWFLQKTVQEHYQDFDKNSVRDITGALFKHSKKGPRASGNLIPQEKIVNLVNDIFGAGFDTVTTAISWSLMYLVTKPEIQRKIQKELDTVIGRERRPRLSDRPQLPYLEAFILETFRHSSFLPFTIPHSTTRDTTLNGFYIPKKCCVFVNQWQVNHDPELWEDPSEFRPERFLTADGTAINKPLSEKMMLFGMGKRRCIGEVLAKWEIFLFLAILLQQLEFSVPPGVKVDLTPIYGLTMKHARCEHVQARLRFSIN
Summary of the method: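 Inhibition of the human CYP1A2 isoform measured in human liver microsomes; reported as IC50.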

Brain = test: Fraction unbound in rat brain; format: ADME, tissue-based
Summary of the method: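 Binding to rat brain homogenate used to derive fraction unbound in brain.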

Plasma [14] = test: (§5) Fraction unbound in rat plasma by equilibrium dialysis method; format: ADME, cell-free
Summary of the method: (§6)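 Plasma protein binding measured by equilibrium dialysis in human or rat plasma; reported as percent unbound.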

[15] = target: T1, Metabotropic glutamate receptor 5; test: Agonist activity at mGlu5R in CA3 pyramidal neurons Sprague-Dawley rat hippocampus assessed as effect on intervent interval relative to control; format: tissue-based
Summary of the method: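 Male Sprague-Dawley rats aged 24–30 days; hippocampal slices equilibrated 5–10 min at 30–32°C in a submersion chamber. Recording electrode in the CA3 pyramidal cell body layer. Compound diluted in DMSO and bath-perfused. Spontaneous epileptiform events recorded as field potentials, with inter-event interval normalized to baseline.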

[16] = target: Metabotropic glutamate receptor 4 (Rattus norvegicus) (UniProt P31423); test: Potentiation of rat mGluR4 receptor stably expressed in HEK293-GIRK cells assessed as fold shift in glutamate concentration response curve at 10 uM by C2+ mobilization assay relative to control; format: cell-based; conditions: in the assay text read “thallium flux assay” for “C2+ mobilization assay”; summary of the method: as §4
Cytochrome P450 2C9 = Cytochrome P450 2C9 (Homo sapiens, UniProt P11712); test: Inhibition of human CYP2C9; format: ADME; summary of the method: as §3
[17] = target: Metabotropic glutamate receptor 8 (Rattus norvegicus) (UniProt P70579); test: Potentiation of rat mGluR8 receptor stably expressed in HEK293-GIRK cells assessed as fold shift in glutamate concentration response curve at 10 uM by C2+ mobilization assay relative to control; format: cell-based; conditions: in the assay text read “thallium flux assay” for “C2+ mobilization assay”; summary of the method: as §4
[18] = Agonist activity at rat mGluR5 S808A mutant stably expressed in HEK293 cells assessed as increase in intracellular calcium level at 1 to 100 uM by Fluo-4AM dye-based fluorescence assay; format: cell-based; conditions: hek293, 100 µM
[19] = target: Metabotropic glutamate receptor 7 (Rattus norvegicus) (UniProt P35400); test: Potentiation of rat mGluR7 receptor stably expressed in HEK293-GIRK cells assessed as fold shift in […] concentration response curve at 10 uM by […] relative to control; format: cell-based; summary of the method: as §4
[20] = target: Metabotropic glutamate receptor 6 (Rattus norvegicus) (UniProt P35349); test: Potentiation of rat mGluR6 receptor stably expressed in HEK293-GIRK cells assessed as fold shift in glutamate concentration response curve at 10 uM by C2+ mobilization assay relative to control; format: cell-based; conditions: in the assay text read “thallium flux assay” for “C2+ mobilization assay”; summary of the method: as §4
[21] = target: Metabotropic glutamate receptor 1 (Rattus norvegicus) (UniProt P23385); test: Potentiation of rat mGluR1 receptor stably expressed in HEK293 cells assessed as fold shift in glutamate concentration response curve at 10 uM by […] mobilization assay relative to control; format: cell-based
Summary of the method: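 HEK293 cells stably expressing rat mGlu1 were plated at 20,000 cells/well and loaded with Fluo-4AM. Compound at 10 µM final, or vehicle, was added, then a glutamate concentration-response curve 140 s later. Calcium flux was measured as fluorescence increase, and the fold shift of the glutamate curve was derived.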

[22] = target: Metabotropic glutamate receptor 3 (Rattus norvegicus) (UniProt P31422); test: Potentiation of rat mGluR3 receptor stably expressed in HEK293-GIRK cells assessed as fold shift in glutamate concentration response curve at 10 uM by C2+ mobilization assay relative to control; format: cell-based; conditions: in the assay text read “thallium flux assay” for “C2+ mobilization assay”; summary of the method: as §4
Plasma [23] = test: (§7) Fraction unbound in human plasma by equilibrium dialysis method; format: ADME, cell-free; summary of the method: as §6
[24] = as §5; format: ADME, cell-free; summary of the method: as §6
[25] = as §7; format: ADME, cell-free; summary of the method: as §6
[26] = target: T2, Metabotropic glutamate receptor 5; test: Positive allosteric modulation of human mGluR5
[27] = target: Metabotropic glutamate receptor 5 (Rattus norvegicus) (UniProt P31424); test: Positive allosteric modulation of mGluR5 in rat cortical neurons at 3 uM relative to DHPG

T1 sequence (P31424 whole entry): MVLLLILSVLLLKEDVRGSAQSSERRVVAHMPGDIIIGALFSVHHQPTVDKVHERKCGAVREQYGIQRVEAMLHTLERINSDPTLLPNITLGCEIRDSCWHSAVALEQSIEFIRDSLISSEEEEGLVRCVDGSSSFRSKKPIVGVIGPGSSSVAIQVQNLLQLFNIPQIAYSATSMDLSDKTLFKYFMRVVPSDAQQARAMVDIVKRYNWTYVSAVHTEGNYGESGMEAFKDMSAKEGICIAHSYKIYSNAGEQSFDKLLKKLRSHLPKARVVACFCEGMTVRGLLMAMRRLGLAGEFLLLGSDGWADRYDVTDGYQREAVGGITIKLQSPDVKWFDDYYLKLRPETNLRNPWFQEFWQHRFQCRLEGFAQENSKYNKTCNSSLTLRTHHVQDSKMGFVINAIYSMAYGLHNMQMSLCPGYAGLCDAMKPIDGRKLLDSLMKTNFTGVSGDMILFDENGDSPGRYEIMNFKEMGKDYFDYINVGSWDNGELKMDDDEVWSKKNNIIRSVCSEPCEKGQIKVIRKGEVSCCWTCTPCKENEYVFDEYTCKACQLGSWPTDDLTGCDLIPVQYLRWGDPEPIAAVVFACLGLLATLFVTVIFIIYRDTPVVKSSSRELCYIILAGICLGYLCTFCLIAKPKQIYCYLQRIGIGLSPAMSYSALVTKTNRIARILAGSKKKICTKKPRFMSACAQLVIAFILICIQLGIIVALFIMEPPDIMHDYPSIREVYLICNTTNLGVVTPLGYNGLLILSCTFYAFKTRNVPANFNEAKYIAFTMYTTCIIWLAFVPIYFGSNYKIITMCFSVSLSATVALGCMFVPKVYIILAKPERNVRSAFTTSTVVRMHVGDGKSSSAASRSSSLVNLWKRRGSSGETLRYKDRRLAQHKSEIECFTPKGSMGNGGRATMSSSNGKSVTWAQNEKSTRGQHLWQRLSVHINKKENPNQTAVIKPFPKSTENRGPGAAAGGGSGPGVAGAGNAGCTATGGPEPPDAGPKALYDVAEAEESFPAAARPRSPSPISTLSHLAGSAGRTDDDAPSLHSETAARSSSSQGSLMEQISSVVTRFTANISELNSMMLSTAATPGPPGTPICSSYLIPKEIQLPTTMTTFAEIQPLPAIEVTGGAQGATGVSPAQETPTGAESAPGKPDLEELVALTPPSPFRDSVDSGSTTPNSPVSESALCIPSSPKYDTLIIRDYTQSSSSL
Sequence of Metabotropic glutamate receptor 5 (Rattus norvegicus) (P31424 21-1203 limits assumed): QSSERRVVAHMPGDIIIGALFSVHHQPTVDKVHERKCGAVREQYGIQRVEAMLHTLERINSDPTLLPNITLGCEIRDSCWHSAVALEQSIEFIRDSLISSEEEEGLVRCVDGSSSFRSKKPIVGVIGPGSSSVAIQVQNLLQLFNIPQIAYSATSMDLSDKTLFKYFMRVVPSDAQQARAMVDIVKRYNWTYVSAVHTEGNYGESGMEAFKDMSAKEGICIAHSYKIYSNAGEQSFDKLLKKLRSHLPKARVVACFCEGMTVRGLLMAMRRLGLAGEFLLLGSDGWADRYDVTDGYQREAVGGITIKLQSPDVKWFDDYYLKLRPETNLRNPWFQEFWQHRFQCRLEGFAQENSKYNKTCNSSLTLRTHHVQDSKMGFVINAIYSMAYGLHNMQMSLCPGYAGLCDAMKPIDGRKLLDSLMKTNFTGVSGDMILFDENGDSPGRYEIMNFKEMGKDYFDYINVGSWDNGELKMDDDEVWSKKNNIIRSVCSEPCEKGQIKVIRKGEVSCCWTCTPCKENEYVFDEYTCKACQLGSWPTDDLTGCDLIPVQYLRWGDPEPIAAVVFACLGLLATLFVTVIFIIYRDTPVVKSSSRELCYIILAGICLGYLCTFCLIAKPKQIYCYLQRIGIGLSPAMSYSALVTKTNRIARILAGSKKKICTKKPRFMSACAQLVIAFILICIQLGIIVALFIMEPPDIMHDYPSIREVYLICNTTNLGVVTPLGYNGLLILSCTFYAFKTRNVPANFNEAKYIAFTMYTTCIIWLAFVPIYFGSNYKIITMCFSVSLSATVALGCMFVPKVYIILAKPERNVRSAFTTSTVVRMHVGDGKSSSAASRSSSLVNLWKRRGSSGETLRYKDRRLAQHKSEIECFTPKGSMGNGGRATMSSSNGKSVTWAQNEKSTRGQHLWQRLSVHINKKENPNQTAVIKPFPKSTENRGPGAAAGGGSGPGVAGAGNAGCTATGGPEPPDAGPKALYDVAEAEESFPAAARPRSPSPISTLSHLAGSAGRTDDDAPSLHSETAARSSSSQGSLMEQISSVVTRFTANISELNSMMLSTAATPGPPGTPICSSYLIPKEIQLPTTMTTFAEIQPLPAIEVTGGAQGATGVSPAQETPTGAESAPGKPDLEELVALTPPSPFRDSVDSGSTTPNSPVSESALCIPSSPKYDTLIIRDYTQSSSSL
T2 sequence (P41594 whole entry): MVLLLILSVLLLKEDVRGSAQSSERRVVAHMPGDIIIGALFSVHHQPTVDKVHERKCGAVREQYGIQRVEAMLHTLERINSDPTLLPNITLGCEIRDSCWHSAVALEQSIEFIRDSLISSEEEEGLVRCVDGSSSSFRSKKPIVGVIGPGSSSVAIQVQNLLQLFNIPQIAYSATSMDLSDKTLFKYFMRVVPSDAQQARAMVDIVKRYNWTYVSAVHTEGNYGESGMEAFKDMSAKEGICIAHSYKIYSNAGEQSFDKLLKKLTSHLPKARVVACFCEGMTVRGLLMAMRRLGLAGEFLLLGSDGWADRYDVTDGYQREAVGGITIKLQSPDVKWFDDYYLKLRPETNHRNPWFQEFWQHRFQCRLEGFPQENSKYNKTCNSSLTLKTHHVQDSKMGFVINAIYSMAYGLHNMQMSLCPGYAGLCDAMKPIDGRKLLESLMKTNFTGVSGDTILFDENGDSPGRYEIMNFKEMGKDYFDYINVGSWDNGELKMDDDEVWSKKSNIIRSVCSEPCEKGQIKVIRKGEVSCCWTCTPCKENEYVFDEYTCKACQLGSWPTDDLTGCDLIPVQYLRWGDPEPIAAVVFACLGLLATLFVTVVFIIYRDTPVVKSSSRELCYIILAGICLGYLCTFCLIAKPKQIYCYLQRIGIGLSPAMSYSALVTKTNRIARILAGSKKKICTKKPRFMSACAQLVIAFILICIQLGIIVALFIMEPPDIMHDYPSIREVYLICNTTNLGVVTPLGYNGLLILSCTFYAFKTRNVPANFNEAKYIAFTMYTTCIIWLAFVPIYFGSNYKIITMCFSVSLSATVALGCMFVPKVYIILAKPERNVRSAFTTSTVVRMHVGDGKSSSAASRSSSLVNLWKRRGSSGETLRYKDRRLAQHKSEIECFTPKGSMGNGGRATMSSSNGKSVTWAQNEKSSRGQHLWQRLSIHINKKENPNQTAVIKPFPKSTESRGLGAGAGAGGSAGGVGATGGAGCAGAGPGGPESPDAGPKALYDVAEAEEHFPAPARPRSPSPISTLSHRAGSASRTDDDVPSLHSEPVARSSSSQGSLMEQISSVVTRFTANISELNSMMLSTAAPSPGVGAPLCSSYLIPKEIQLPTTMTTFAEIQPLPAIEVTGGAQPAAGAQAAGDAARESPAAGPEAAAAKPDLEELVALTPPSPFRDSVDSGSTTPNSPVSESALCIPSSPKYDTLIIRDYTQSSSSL
Sequence of Metabotropic glutamate receptor 8 (Rattus norvegicus) (P70579 whole entry): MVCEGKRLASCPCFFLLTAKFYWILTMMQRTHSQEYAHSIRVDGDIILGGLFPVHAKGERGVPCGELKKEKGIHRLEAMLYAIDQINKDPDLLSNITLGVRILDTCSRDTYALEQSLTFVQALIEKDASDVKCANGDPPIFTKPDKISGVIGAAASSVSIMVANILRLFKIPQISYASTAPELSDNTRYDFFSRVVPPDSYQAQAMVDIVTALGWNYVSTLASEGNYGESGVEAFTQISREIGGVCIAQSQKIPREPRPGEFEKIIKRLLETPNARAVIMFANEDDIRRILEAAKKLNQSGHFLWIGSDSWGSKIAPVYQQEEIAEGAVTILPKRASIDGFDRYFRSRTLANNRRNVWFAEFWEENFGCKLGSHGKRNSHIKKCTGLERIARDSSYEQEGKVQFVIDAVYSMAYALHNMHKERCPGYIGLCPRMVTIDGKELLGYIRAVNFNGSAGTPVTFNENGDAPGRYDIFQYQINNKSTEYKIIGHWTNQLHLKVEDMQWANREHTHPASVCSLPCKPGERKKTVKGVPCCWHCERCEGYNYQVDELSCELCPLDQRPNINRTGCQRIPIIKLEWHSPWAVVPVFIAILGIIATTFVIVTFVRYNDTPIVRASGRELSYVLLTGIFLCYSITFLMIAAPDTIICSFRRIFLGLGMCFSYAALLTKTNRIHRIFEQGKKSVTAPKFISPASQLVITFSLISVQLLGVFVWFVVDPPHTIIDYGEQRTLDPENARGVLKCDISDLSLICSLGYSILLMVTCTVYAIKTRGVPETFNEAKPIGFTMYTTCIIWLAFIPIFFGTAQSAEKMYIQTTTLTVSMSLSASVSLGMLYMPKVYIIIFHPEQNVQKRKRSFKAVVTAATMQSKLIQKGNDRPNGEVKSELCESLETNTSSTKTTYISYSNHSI
Sequence of Cytochrome P450 2D6 (P10635 whole entry, canonical isoform): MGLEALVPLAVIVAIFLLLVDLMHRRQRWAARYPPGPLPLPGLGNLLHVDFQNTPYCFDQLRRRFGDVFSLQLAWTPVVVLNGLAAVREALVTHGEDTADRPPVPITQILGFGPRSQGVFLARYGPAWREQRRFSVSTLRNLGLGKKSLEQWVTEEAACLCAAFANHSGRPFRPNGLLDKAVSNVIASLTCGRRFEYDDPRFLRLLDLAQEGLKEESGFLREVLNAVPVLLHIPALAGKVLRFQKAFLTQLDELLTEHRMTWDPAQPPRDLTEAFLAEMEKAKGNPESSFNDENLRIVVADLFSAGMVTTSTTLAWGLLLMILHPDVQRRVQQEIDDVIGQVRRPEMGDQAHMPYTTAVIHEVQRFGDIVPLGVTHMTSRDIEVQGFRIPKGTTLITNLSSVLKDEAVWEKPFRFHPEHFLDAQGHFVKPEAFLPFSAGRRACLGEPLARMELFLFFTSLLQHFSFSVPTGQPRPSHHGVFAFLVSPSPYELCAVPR

For `C[C@@H](NC(=O)c1ccc(C#Cc2cccc(F)c2)cn1)C(C)(C)O`, the Efficacy [1] was 63.5%, the fraction unbound [2] was 0.027 and the Activity [3] was “Not Active”. For the same compound, the fraction unbound [4] was 0.028, the EC50 [5] was 904 nM and the EC50 [6] was 1.5 nM. For the same compound, the EC50 [7] was 4.9 nM and the Emax [8] was 37.1%.

In the case of `O=C(c1ccc(F)cc1)N1CCC[C@H](c2nc(-c3ccc(F)cc3)no2)C1`, the EC50 [9] is reported as 55 nM and the EC50 [10] is reported as 157 nM.

For `CC1(NC(=O)c2ccc(C#Cc3cccc(F)c3)cn2)COC1`, the IC50 (Cytochrome P450 2D6) was greater than 30000 nM, the Activity [11] was “inactive” and the Efficacy [1] was 45.5%. The Activity [12] was 100.3%, the Activity [13] was 101.2% and the Activity [3] was “Not Active”. It also gave an IC50 (Cytochrome P450 1A2) of 5300 nM, a Fu (Brain) of 1.6% and a Fu (Plasma [14]) of 3.6%. The Activity [15] was 127.9%, the Activity [16] was “inactive” and the IC50 (Cytochrome P450 2C9) was greater than 30000 nM. For the same compound, the Activity [17] was “inactive”, the Activity [18] was “Active” and the Activity [19] was “inactive”. For the same compound, the Activity [20] was “inactive”, the Activity [21] was “inactive” and the Activity [22] was “inactive”. It also gave a Fu (Plasma [23]) of 3.5%.

`O=C(NC1CCC1)c1ccc(C#Cc2cccc(F)c2)cn1` showed a fraction unbound ([2]; read-out: PPB) of less than 0.01, a fraction unbound [24] of less than 0.01 and a fraction unbound ([4]; read-out: PPB) of less than 0.01. For the same compound, the EC50 [6] was 4 nM and the fraction unbound [25] was less than 0.01.

In the case of `CC(C)(C)c1nnc2n1CC[C@H](c1nc(-c3ccc(F)cc3)no1)C2`, the EC50 [26] is reported as 52 nM, the EC50 [6] is reported as 42 nM and the fold change (FC) [27] is reported as 2.8.
